Bioassay records (PubChem BioAssay)
PKA-R2B activ = activators of PKA-R2B holoenzyme, primary screen, biochemical, fluorescence polarization, Cy5-IP20, human | cAMP-dependent protein kinase catalytic subunit beta (Homo sapiens) + cAMP-dependent … | PKA-R2B holoenzyme dissociation; R2B truncated from residue 108, S112A mutant; 0% DMSO only, 100% 113 µM cGMP | activation, % at 11.4 µM | 340,000 tested, 0.079% active;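 active = activation above a cutoff set at the mean over all compounds plus 3 SD, cut at about 18% in these data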;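 note: higher means more holoenzyme dissociation and a rise in polarization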
Rpn11 block = Rpn11 (PSMD14) deubiquitinase inhibitors, primary screen, biochemical, fluorescence polarization, uHTS; calls only at 20 µM; 360,000 tested, 0.59% active; human 26S proteasome, Ub4-pepOG fluorescence polarization; 20S core pre-blocked with epoxomicin; 26S proteasome non-ATPase regulatory subunit 14 (Homo sapiens), O00487;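 active = inhibition at 20 µM, scaled to each plate's controls, above about 33%, limit read from the data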
PKA-R1A act = activators of PKA-R1A holoenzyme, primary screen, biochemical, fluorescence polarization, Cy5-IP20, bovine R1A, mouse PKAc; PKA-R1A dissociation; scaled: DMSO 0%, 113 µM cGMP 100%; 340,000 tested, 0.083% active; cAMP-dependent protein kinase type I-alpha regulatory subunit (Bos taurus) + …; activation, % at 11.4 µM;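 active = percent activation above the mean of all tested compounds plus 3 SD, cut at about 19% in these data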;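 note: higher means more PKAc released from R1A so a rise in polarization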
HNF4A DNA FP = change in binding of human HNF4A to DNA, primary screen, biochemical, fluorescence polarization, FITC-DNA. 1 h. activity change, % at 10 µM. 360,000 tested, 0.3% active; in the data active = activity change above about 30%, passing the limit was not always enough
Target sequence (P41235 whole entry, looked up): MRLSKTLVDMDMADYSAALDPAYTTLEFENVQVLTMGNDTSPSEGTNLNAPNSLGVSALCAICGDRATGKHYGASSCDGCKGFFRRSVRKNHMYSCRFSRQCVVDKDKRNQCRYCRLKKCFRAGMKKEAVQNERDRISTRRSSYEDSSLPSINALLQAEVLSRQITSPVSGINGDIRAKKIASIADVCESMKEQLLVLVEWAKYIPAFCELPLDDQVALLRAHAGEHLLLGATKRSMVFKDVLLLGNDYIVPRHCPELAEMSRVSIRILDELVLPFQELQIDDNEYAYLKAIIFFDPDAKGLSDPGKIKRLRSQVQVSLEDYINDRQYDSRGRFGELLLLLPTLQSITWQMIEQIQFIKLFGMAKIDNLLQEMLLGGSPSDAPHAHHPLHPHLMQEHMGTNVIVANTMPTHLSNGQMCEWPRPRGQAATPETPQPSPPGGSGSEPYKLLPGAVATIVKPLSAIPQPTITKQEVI
TPT1 inhibitor = Candida albicans TPT1 enzyme inhibitors, primary screen, biochemical, fluorescence polarization; tRNA 2'-phosphotransferase TPT1 (Candida albicans SC5314); recombinant caTPT1, FP RNA substrate dephosphorylation; inhibition, % at 5 µM; 300,000 tested, 0.81% active;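 active = inhibition above the mean of all tested compounds plus 3 SD, set per screening campaign, cut at about 24% in these data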
CSN deneddyl inh = inhibitors of CSN-mediated cullin deneddylation, primary screen, biochemical, fluorescence polarization, uHTS; COP9 signalosome complex subunit 5 (Homo sapiens), Q92905; Purified CSN, SCF-Nedd8-OG deneddylation; inhibition, % at 12.5 µM; 360,000 tested, 0.38% active;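 active = pattern-corrected inhibition above about 35%, with an unprinted fluorescence ratio check between 0.5 and 1.5, limit read from the data, passing the limit was not always enough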
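Schedule: reaction 90 min, room temperature / Assay system: HEK293T-derived human Csn5 enzyme / Input: Csn5 at 0.24 nM final / Measure: inhibition of Csn5 cleavage, % / Control set: substrate-only high control, full reaction low control / Technique: fluorescence polarization of the substrate / Buffer or medium: Tris/NaCl/DTT buffer, pH 7.5 / Reagent: SCFSkp2-Nedd8OG substrate at 10 nM final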
Rpn11 confirm = Rpn11 (PSMD14) deubiquitinase inhibitors, confirmation, biochemical, fluorescence polarization, single concentration. shares compounds with Rpn11 block. purified human 26S proteasome, Ub4-pepOG fluorescence polarization; proteasome pretreated with epoxomicin. inhibition, % at 20 µM. 1,900 tested, 29% active
MMP-2 counter-1 = MMP-2 enzyme inhibition, confirmation, counter-screen for RPN11 inhibitor project, biochemical, fluorescence, single concentration; 1,900 tested, 4% active; inhibition, % at 20 µM; recombinant MMP-2, FRET peptide cleavage fluorescence; shares compounds with Rpn11 block;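 note: human MMP-2 activated beforehand with APMA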
Thrombin inh = bovine thrombin protease inhibition, confirmation, counter-screen for Rpn11 inhibitor project, biochemical, fluorescence polarization, single concentration; shares compounds with Rpn11 block; bovine thrombin cleavage of Ub4-pepOG; inhibition, % at 20 µM; 1,900 tested, 13% active; AID 602333, 2012;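 active = mean inhibition at least 40% at 20 µM, or signal 3 deviations below plate average, so some actives read negative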
CSN5 deneddyl = Csn5 deneddylation inhibitors, confirmation, biochemical, fluorescence polarization, single concentration, SCF-Nedd8OG substrate; shares compounds with CSN deneddyl inh; Csn5 deneddylation of SCF-Nedd8OG, 90 min; inhibition, % at 16.6 µM; 540 tested, 62% active; AID 720654, 2013; in the data active = inhibition above about 50%
MMP-2 counter-2 = MMP-2 protease inhibition counter-screen, confirmation, counter-screen for CSN deneddylation inhibitor project, biochemical, fluorescence, single concentration. shares compounds with CSN deneddyl inh. recombinant MMP-2, FRET substrate fluorescence, 60 min. inhibition, % at 16.6 µM. 540 tested, 33% active. AID 720655, 2013;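 active = corrected plate-normalized z-score of 5 or more, or -5 or less, or inhibition of 15% or more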
Thrombin cntr = blocks bovine thrombin in a CSN deneddylation counter-screen | shares compounds with CSN deneddyl inh | bovine thrombin cleavage of Ub4-pepOG, fluorescence polarization | inhibition, % at 16.6 µM | 540 tested, 49% active;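 active = inhibition at or above a set limit, with a fluorescence interference ratio between 0.5 and a set maximum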
HNF4A confirm = change in HNF4A binding to DNA, retest, confirmation, biochemical, fluorescence polarization, FITC-DNA; activity change, % at 12.5 µM; 1 h; AID 1224897, 2016; shares compounds with HNF4A DNA FP; 210 tested, 99% active; call rule not given here
Of the large screens only hits and unclear results are named; the others gave an inactive call (follow-up assays come after a bar, where shown); ! = repeats disagree. A selection: hits, their analogues and other compounds. The true share with any hit is near 1.6%. Cut-off read from the data, not from the text of the source, unless noted: active = inhibition above about 40%; inactive = the rest.

Cc1cc(/C=N/NC(=O)C(O)(c2ccccc2)c2ccccc2)c(C)n1-c1cccc(C(=O)O)c1	CSN deneddyl inh 40.8 | CSN5 deneddyl 59.1 | MMP-2 counter-2 inactive | Thrombin cntr inactive
CC(=O)c1cccc(NC(=O)C(C)OC(=O)CCn2c(C)csc2=O)c1 (stereo unspecified)	none (no result: TPT1 inhibitor)
O=C(N/N=C\c1ccc(Cl)s1)c1ccc(Cn2cccn2)o1	none
C[C@@H]1O[C@@H](OCCC(=O)O)[C@H](O)C[C@H]1O	none (no result: TPT1 inhibitor)
C=CCCC(=O)N1C[C@H]2CON(C)[C@H]2C[C@H]1c1ccc(N2CCCCC2)cc1	Rpn11 block active, HNF4A DNA FP 42.7 (no result: PKA-R2B activ, PKA-R1A act, TPT1 inhibitor) | Rpn11 confirm 56.3 | MMP-2 counter-1 inactive | Thrombin inh 44.8 | HNF4A confirm 45.2
Cc1ccc[n+](-c2nc3ccccc3nc2C(=C=[N-])C#N)c1	Rpn11 block active!, HNF4A DNA FP 59.7, CSN deneddyl inh 62.7! | Rpn11 confirm inactive | MMP-2 counter-1 inactive | Thrombin inh inactive | HNF4A confirm 42.1
CC(=O)NN1C(=O)/C(=C/c2ccc(Br)o2)SC1=S	HNF4A DNA FP 60.2, CSN deneddyl inh 51.4 | CSN5 deneddyl 96.2 | MMP-2 counter-2 18.8 | Thrombin cntr 34.1
CC1=C(C(=O)OC(C)C)C(c2ccc(Cl)cc2)n2c(s/c(=C\c3ccc(OCC(=O)O)cc3)c2=O)=N1 (stereo unspecified)	CSN deneddyl inh 83.8 (not shown: Rpn11 block, TPT1 inhibitor) | CSN5 deneddyl inactive | MMP-2 counter-2 inactive | Thrombin cntr inactive
CCOc1ccc(/C=C/C2=Cc3c(sc(NC(=O)CSc4n[nH]c(N)n4)c3C#N)C(C)(C)C2)cc1	HNF4A DNA FP 41.6, TPT1 inhibitor 57.4, CSN deneddyl inh 44.0 (not shown: Rpn11 block) | CSN5 deneddyl 71.8 | MMP-2 counter-2 inactive | Thrombin cntr 35.3
CC1Cc2ccccc2N1CC(=O)Nc1ccc(S(=O)(=O)N(C)C)cc1 (stereo unspecified)	none
CCC1Oc2ccc(C)cc2N(CC(=O)N(Cc2ccc(C)o2)C2CCCC2)C1=O (stereo unspecified)	none
CCCCNC1=CC(=O)C(=O)c2ccccc21	CSN deneddyl inh 48.0 | CSN5 deneddyl 86.7 | MMP-2 counter-2 inactive | Thrombin cntr inactive
Cc1ccc(-c2csc(NC(=O)/C=C/c3ccco3)c2C(=O)O)cc1	CSN deneddyl inh 42.2 | CSN5 deneddyl 66.7 | MMP-2 counter-2 inactive | Thrombin cntr inactive
O=C1C(=O)c2c(ccc3ccccc23)-c2ccccc21	CSN deneddyl inh 40.1 (no result: TPT1 inhibitor) | CSN5 deneddyl 83.8 | MMP-2 counter-2 inactive | Thrombin cntr inactive
CCN1/C(=C/C(C)=C/c2sc3ccccc3[n+]2CC)Sc2ccccc21	Rpn11 block active, HNF4A DNA FP 197.5, CSN deneddyl inh 77.0 | CSN5 deneddyl inactive | MMP-2 counter-2 49.5! | Thrombin cntr 112.6
COc1ccc(-c2c(C#N)c(N)nc3sc(C(=O)c4ccccc4)c(N)c23)cc1	none
COc1ccc(NC(=O)Nc2cccc3c2O[C@H](CN(C)C(=O)Nc2ccc4c(c2)OCO4)[C@@H](C)CN([C@H](C)CO)C3=O)cc1	none (no result: TPT1 inhibitor)
CCN(CC)c1ccc(C=Nc2ccc(N(C)C)cc2)c(O)c1	CSN deneddyl inh 42.5 (not shown: Rpn11 block) | CSN5 deneddyl 127.7 | MMP-2 counter-2 inactive | Thrombin cntr 37.3
COc1ccccc1C(=O)Nc1nnc(SCC(=O)NC2CCCC2)s1	none
CC(C)OP(=O)(OC(C)C)/C(C=O)=N\Nc1ccc([N+](=O)[O-])cc1	none
Cc1cc(-c2csc(NC(=O)c3ccc(=O)[nH]c3)n2)c(C)n1Cc1ccco1	CSN deneddyl inh 39.6 | CSN5 deneddyl 98.4 | MMP-2 counter-2 inactive | Thrombin cntr inactive
COc1ccc(N2C(=O)C3CCCN3C2=O)cc1 (stereo unspecified)	none
O=c1[nH]cnc2nc(-c3ccccc3)c(-c3ccccc3)nc12	none
CCOC(=O)c1c(-c2ccc(OC)cc2)csc1/N=C/N(C)C	none
O=C(NCc1cc(C(F)(F)F)ccc1Cl)c1cccc2c1C(=O)c1ccc(N3CCC(N4CCCCC4)CC3)cc1S2(=O)=O	HNF4A DNA FP 139.6, CSN deneddyl inh 81.6 (not shown: Rpn11 block, TPT1 inhibitor) | CSN5 deneddyl inactive | MMP-2 counter-2 inactive | Thrombin cntr 45.6
CC(=O)c1c(O)c(C)c(O)c2c1OC1=CC(=O)C(C(C)=O)C(=O)[C@@]12C (stereo partly specified)	Rpn11 block active, HNF4A DNA FP 65.4 (no result: TPT1 inhibitor) | Rpn11 confirm 120.4 | MMP-2 counter-1 inactive | Thrombin inh 108.6 | HNF4A confirm 56.7
